Laboratory results from ChEMBL document CHEMBL4680135, “Design, synthesis and biological evaluation of indole-2-carboxylic acid derivatives as IDO1/TDO dual inhibitors” (Eur J Med Chem, 2020).
The source made the active and inactive calls. No cut-off for these calls is given here.

Experiments:
A 172 [1] = test: Inhibition of IDO1/TDO in IFNgamma-stimulated human A172 cells assessed as reduction in kynurenine formation at 100 uM using L-tryptophan as substrate incubated for 48 hrs by microplate reader analysis relative to control; assay type: cell-based
In short: (§1)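 A172 cells seeded at 4×10^4/well, next day given compound in 10% serum medium with IFNγ (final 100 ng/mL) and Trp (final 1 mmol/L), 48 h. Supernatant treated with 30% (w/v) TCA, heated 65 °C 15 min, mixed with 2% p-dimethylaminobenzaldehyde in acetic acid; kynurenine pigment read at 490 nm.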

B16-F10 [2] = test: Antitumor activity against mouse B16F10 cells xenografted in C57BL/6 mouse assessed as tumor growth inhibition at 100 mg/kg, po administered for 19 consecutive days relative to control; assay type: functional; conditions: 456 h, time 19 day, read-out: TGI
In short: (§2)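 B16F10 melanoma cells harvested in saline; 1×10^6 cells injected subcutaneously into C57BL/6 mice on day 0. Mice randomized; daily oral dosing from day 1, compound in 0.5% CMC-Na, vehicle controls given 0.5% CMC-Na orally; cyclophosphamide 100 mg/kg i.p. as reference group.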

[3] = target: Indoleamine 2,3-dioxygenase 1 (Homo sapiens, UniProt P14902); test: Inhibition of recombinant human IDO1 assessed as reduction in kynurenine formation using L-tryptophan as substrate incubated for 45 mins by microplate reader assay
Chain of Indoleamine 2,3-dioxygenase 1 (P14902 whole entry): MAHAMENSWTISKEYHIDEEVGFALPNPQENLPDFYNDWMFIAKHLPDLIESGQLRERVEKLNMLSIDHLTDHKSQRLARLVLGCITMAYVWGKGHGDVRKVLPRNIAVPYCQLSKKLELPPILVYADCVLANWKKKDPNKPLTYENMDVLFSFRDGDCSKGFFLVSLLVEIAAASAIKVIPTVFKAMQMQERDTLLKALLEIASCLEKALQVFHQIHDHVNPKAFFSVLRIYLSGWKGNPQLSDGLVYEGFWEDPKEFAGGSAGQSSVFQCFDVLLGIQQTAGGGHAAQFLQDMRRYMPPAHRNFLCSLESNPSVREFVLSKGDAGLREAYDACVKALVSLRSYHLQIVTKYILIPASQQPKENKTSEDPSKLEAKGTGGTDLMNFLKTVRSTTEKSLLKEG

A 172 [4] = test: Inhibition of IDO1/TDO in IFNgamma-stimulated human A172 cells assessed as reduction in kynurenine formation at 50 uM using L-tryptophan as substrate incubated for 48 hrs by microplate reader analysis relative to control; assay type: cell-based; in short: as §1
T-lymphocyte = test: Reversal of IDO1/TDO-mediated suppression of mouse T-lymphocyte proliferation assessed as increase in mytomycin C treated LLC cells stimulated T-cells proliferation at 10 uM incubated for 3 days by Cell Titer Glo luminescent cell viability assay; assay type: cell-based; conditions: time 3.0 day
In short: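 Responder T lymphocytes from BALB/c mouse splenocytes (1×10^5/well) in RPMI 1640 with 10% FBS co-cultured with 1×10^4 LLC stimulator cells pretreated with mitomycin C (final 25 µg/mL, 37 °C, 1 h, washed thrice), plus compound; 37 °C, 5% CO₂, 3 days. Proliferation by CellTiter-Glo luminescence; mean of three replicate wells with SEM.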

[5] = Toxicity in C57BL/6 mouse xenografted with mouse B16F10 cells assessed as body weight loss at 50 to 100 mg/kg, po administered for 19 consecutive days; assay type: organism-based; conditions: in vivo, 456 h, dose 50-100 mg/kg, time 19 day
In short: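 B16F10 cells (1×10^6) implanted subcutaneously in C57BL/6 mice on day 0; daily oral treatment from day 1 with compound suspended in 0.5% CMC-Na, vehicle group receiving 0.5% CMC-Na. Body weight of treated mice compared against vehicle control group.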

B16-F10 [6] = test: Antitumor activity against mouse B16F10 cells xenografted in C57BL6 mouse assessed as tumor growth inhibition at 50 mg/kg, po administered for 19 consecutive days relative to control; assay type: functional; conditions: 456 h, time 19 day, read-out: TGI; in short: as §2
[7] = target: Tryptophan 2,3-dioxygenase (Homo sapiens, UniProt P48775); test: Inhibition of recombinant human TDO assessed as reduction in kynurenine formation using L-tryptophan as substrate incubated for 45 mins by microplate reader assay
Chain of Tryptophan 2,3-dioxygenase (P48775 whole entry): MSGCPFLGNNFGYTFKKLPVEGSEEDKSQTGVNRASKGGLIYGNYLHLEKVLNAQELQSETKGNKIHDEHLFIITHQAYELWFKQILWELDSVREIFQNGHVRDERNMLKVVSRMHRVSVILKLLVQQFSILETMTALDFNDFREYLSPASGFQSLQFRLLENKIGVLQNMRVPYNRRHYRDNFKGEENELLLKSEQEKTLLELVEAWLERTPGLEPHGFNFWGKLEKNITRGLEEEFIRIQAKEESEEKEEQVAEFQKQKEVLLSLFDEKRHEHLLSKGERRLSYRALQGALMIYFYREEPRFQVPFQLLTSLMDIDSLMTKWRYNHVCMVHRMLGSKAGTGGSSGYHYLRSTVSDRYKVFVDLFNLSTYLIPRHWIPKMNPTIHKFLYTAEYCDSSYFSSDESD
In short: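 Purified recombinant human TDO (0.05 μM) in 100 mM potassium phosphate pH 6.5 with 40 mM neutralized ascorbate, 200 μg/mL catalase, 20 μM methylene blue, L-Trp substrate and compound; 37 °C, 45 min. Stopped with 30% TCA, 65 °C 15 min, then 2% p-dimethylaminobenzaldehyde in acetic acid; absorbance 490 nm; IC50 by curve fitting.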

Row | Structure (SMILES) | IC50 [3] [µM] | IC50 [7] [µM] | inhibition (A 172 [1]) [%] | inhibition in vivo at 100 mg/kg (B16-F10 [2]) [%] | inhibition (A 172 [4]) [%] | Activity (T-lymphocyte) | Activity [5] | inhibition in vivo at 50 mg/kg (B16-F10 [6]) [%]
1 | CC(=O)Nc1cc(Nc2ccc(F)cn2)c2cc(C(=O)O)[nH]c2c1 | 10.8 | 11.7 |  |  |  |  |  | 
2 | CC(=O)Nc1cc(Nc2ccc(F)c(OCc3ccccc3)c2)c2cc(C(=O)O)[nH]c2c1 | 10 | 5.24 |  |  |  |  |  | 
3 | CC(=O)Nc1cc(Nc2ccc(OC(F)F)cc2)c2cc(C(=O)O)[nH]c2c1 | 3.18 | 5.5 |  |  |  |  |  | 

Further lines, with some results ahead:

Row | IC50 [3] [µM] | IC50 [7] [µM] | Structure (SMILES) | inhibition (A 172 [1]) [%] | inhibition in vivo at 100 mg/kg (B16-F10 [2]) [%] | inhibition (A 172 [4]) [%] | Activity (T-lymphocyte) | Activity [5] | inhibition in vivo at 50 mg/kg (B16-F10 [6]) [%]
4 | 3.18 | 7.12 | COc1cc(Nc2cc(NC(C)=O)cc3[nH]c(C(=O)O)cc23)cc(OC)c1OC | 77.7 | 44.7 | 55.9 | Active | Non-Toxic | 43.2
5 | 3.09 | 6.46 | CC(=O)Nc1cc(Nc2ccc(F)c(OC(C)C)c2)c2cc(C(=O)O)[nH]c2c1 |  |  |  |  |  | 
6 | 1.37 | 3.62 | CC(=O)Nc1cc(Nc2ccc(F)c(OC(F)(F)F)c2)c2cc(C(=O)O)[nH]c2c1 |  |  |  |  |  | 
